Assay outcomes (PubChem BioAssay)
Shown are actives, neighbours in structure and some others; about 5.9% of the full set was active somewhere.
PTK2B oligo ant – Pyk2 (human) oligomerization antagonism | AID 1347419 | 0.83% of 99,000 active | z-score (the deposit names both 25 µM and 10 µM) | Q293 cells, Pyk2 FERM NanoBiT luminescence; hits give low values | Q14289;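 active = Z-score of -3 or lower, scaled per plate to the spread of control and sample wells; inactive = z-score above -3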;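 also: negative z-score means lost luminescence so less FERM oligomerization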
Phagocyt inh – blocks phagocytosis by macrophages; 0.07% of 110,000 active; AID 1029; J774A.1 macrophage IgG-bead phagocytosis, imaging; inhibition, % at 5 µM;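 active = inhibition above the mean of the plate negative controls plus 5 SD, cut at about 13% in these data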;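 also: phagocytic index as fraction of beads internalized from green versus red external bead signal; plate controls were DMSO negative control for no effect and cytochalasin-D positive control for full effect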
HIV Rev-RRE inh – inhibitors of HIV-1 Rev-RRE RNA interaction; Rev peptide-RRE RNA binding, FRET; inhibition, % at 8 µM; 0.79% of 97,000 active; AID 704;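 active = inhibition above the screen-wide mean plus 3 SD, cut at about 35% in these data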;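 also: 0% = median DMSO wells and 100% = median Neomycin B control wells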
Target sequence (P05866 whole entry, looked up): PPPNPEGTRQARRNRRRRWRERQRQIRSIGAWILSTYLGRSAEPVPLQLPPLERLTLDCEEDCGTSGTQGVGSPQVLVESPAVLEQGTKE
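Probe or stimulus: fluorescein-Rev peptide as binding partner; assay system: Cy5-tagged RRE RNA duplex with fluorescein-tagged Rev peptide; timing: 5 min compound–RNA preincubation, then 15 min with peptide, 25 °C; medium: HEPES pH 7.5 buffer with KCl, MgCl2, NaCl and EDTA; signal: fluorescein-to-Cy5 FRET, 480 nm excitation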
Measles CPE – protection of cells from measles virus; Measles virus-infected cells, CPE protection, absorbance; protection (pct of control), % at 4 µM; 1.5% of 140,000 active; in the data active = protection mostly above about 24%, no sharp cut-off; inactive = mostly below about 26%
hDAT+cocaine – changed human dopamine transporter uptake under cocaine IC80; Q01959; LLC-PK1 hDAT cells, [14C]-dopamine uptake with cocaine IC80; actives deviate in either direction; B-score at 10 µM; 1.3% of 110,000 active; AID 449768;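 active = Z score or B-score, a plate-position-corrected score, falls beyond the plate's 99.7% confidence bounds, in either direction; inactive = both scores lie inside the 99.7% bounds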;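 also: scored against the spread of the other compound wells on the same plate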
Cav32 inh – inhibitors of human Cav3.2 T-type calcium channel | Cav3.2-expressing cells, Fluo-4 calcium fluorescence FDSS; hits give low values | AID 449739 | O95180 | B-score at 10 µM | 4% of 100,000 active;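 active = single-dose well whose peak fluorescence ratio is a statistical outlier from its plate by either plate-standardised score or position-corrected B-score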
* marks the source's active call; other numbers are inactive results; x = no result shown; [ ] = another dose, or the depositor's remark.

SMILES	PTK2B oligo ant	Phagocyt inh	HIV Rev-RRE inh	Measles CPE	hDAT+cocaine	Cav32 inh
N#CC1=C(N)Oc2cc(O)ccc2C1c1cccs1 (stereo not given)	-1.41	-0.6	9.2	5.3	-0.925	-3.01
CCONC(=O)Nc1ccccc1	x	0.0	x	7.5	x	x
CC1(C)S[C@@H]2C(C(=O)OCc3ccccc3)NC(=O)N2C1C(=O)OCc1ccccc1 (stereo not given in full)	x	x	x	x	-0.283	-0.145
O=C(Cc1coc(-c2ccc(F)cc2)n1)N1CCOCC1	-0.35	-1.4	x	32.7	0.128	1.03
O=C(Nc1ccc(-c2nc3cc(NC(=O)c4cccs4)ccc3o2)cc1)c1cccs1	-0.81	x	4.0	13.1	-1.02	1.12
Fc1ccccc1CSc1nc2ncc(Br)cc2[nH]1	-1.47	0.9	15.2	6.9	0.693	-0.639
CCOC(=O)c1ccc(Oc2nc(N(C)C)nc(N(C)C)n2)cc1	-0.27	-0.1	13.6	14.7	-0.0975	-2.42
Cc1ccc(C2/C(=C(\O)c3cnn(-c4ccccc4)c3C)C(=O)C(=O)N2CCN(C)C)o1 (stereo not given)	0.99	x	7.8	21.2	-2.35*	-0.177
Cc1ccc(N2C(=O)[C@@H]3[C@H](C2=O)C2c4ccccc4C=CN2[C@@H]3C(=O)c2ccco2)c(C)c1 (stereo not given in full)	0.44	-2.7	29.5	x	-1.74	0.058
CC(C)(C)OC(=O)N1CCC(C(=O)O)CC1	-0.27	1.0	3.2	24.8	-0.862	-0.0938
CCOC(=O)c1sc2nc(CC(=O)OC)nc(N3CCN(c4ccccn4)CC3)c2c1C	-1.87	-3.1	1.7	x	0.492	-2.91*
CCOC(=O)C1CCCN(c2c(C(=O)c3ccccc3)cnc3ccc(OC)cc23)C1 (stereo not given)	x	x	x	x	-0.323	-6.78*
N=c1n(Cc2ccccc2)c2ccccc2n1CC(O)COc1ccccc1 (stereo not given)	0.64	-1.2	5.0	11.8	2.85	-4.93*
CCOC(=O)C1=C(C)N(C)C(C)=C(C(=O)OCC)C1c1ccc(C(=O)OC)cc1	-0.24	-0.4	-2.0	-1.1	-2.3	-7.01*
CC1(C)Cc2c(sc3nnn(Cc4ccc(Cl)cc4)c(=O)c23)CO1	x	37.6*[artifact]	x	7.2	x	x
Cc1ccc(C)c(NC(=S)NNC(=O)c2csc3c2CCC(C)C3)c1 (stereo not given)	0.26	-1.2	-1.8	0.7	1.46	-5.39*
CON=C1CCN(c2ncc(C(F)(F)F)cc2Cl)CC1	-0.74	3.0	4.9	3.8	-0.09	-0.418
Cc1ccc(C)c(S(=O)(=O)C(C#N)c2nc3ccccc3nc2N2CCCC2)c1 (stereo not given)	-0.01	-0.4	63.8*	5.4	0.624	-1.03
CSc1nsc(SCC(=O)Nc2nc3ccc(C)cc3s2)n1	x	-6.4	x	3.3	x	x
CCCCc1ccc(/C=C2\C(=O)ON=C2c2ccccc2)s1	x	39.3*[artifact]	x	19.8	x	x
CC(C)c1ccc(NC(=O)C(c2ccccc2)N2CCN(C(=O)c3ccco3)CC2)cc1 (stereo not given)	-0.16	-2.0	5.7	4.4	0.642	-2.74
c1ccc2c(c1)OCCOCCOc1ccccc1OCCOCCO2	x	-3.3	x	7.0	x	x
O=C(NC(Cc1c[nH]c2ccccc12)C(=O)NCc1ccc(F)cc1)OCc1ccccc1 (stereo not given)	x	-6.0	x	4.1	x	x
O=C(NC1CCN(C(=S)NCc2ccco2)CC1)NC12CC3CC(CC(C3)C1)C2	0.02	1.1	-2.4	x	0.236	-3.8*
COc1ccc(/C=C2\C(=O)N(c3c(Cl)cc(Cl)cc3Cl)N=C2NC(=O)c2cccc([N+](=O)[O-])c2)cc1	-3.66*	x	x	7.9	x	x
SMILES	PTK2B oligo ant	Phagocyt inh	HIV Rev-RRE inh	Measles CPE	hDAT+cocaine	Cav32 inh
CCOC(=O)c1ccc(S(=O)(=O)Nc2cc(C(C)(C)C)no2)cc1	1.18	-4.9	-3.1	39.9*	2.2	-0.418
Cc1c(N/N=C(\C#N)C(=O)c2ccc(Cl)cc2)c(=O)n(-c2ccccc2)n1C	x	-5.7	x	3.0	x	x
COC(=O)C1(Cc2ccc(O)c(CC3OC3(C)C)c2)OC(=O)C(O)=C1c1ccc(O)cc1 (stereo not given)	x	x	x	x	0.757	-3.1
COC(=O)c1cc(NC(=O)Cc2ccc(OC)cc2)cc(C(=O)OC)c1	-1.9	x	6.3	8.9	0.309	0.0686
O=C(NCc1ccc(F)cc1)c1noc2c1CCCCC2	-0.38	-1.4	x	9.2	0.252	-4.51
COc1ccc(CSc2nnc(Cc3sc(-c4ccccc4)nc3-c3ccccc3)o2)cc1	-0.33	-1.9	7.4	7.3	0.185	-5.22*
CN1C(=O)C(/C(N)=N/NC(=O)c2ccccc2)C2CC1(C)Oc1ccccc12 (stereo not given)	x	-13.1	x	30.2	x	x
CCCC(=O)NC(=S)Nc1c(C)cc(Br)cc1C	-0.8	x	-1.4	x	-0.677	0.0477
O=C(c1ccccn1)N1CCN(c2ccc(C(F)(F)F)cn2)CC1	-0.51	x	0.8	9.6	-0.947	0.0107
COc1ccc(CNS(=O)(=O)c2cccc(S(=O)(=O)N3CCOCC3)c2)cc1	3.03	-0.4	2.9	21.1	-0.788	-4.41*
